Test results: ChEMBL document CHEMBL1136250, “N1-benzenesulfonylgramine and N1-benzenesulfonylskatole: novel 5-HT6 receptor ligand templates” (Bioorg Med Chem Lett, 2003)

Target: 5-hydroxytryptamine receptor 6 (Homo sapiens, UniProt P50406)
Assay: Binding affinity towards human 5-hydroxytryptamine 6 receptor
Details: not given
Summary of the method: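 Competition binding with [3H]LSD (1 nM final), 90 min at room temperature in 50 mM Tris–Cl, 10 mM MgCl2, 0.1 mM EDTA, pH 7.40; clozapine defines non-specific binding. Test agent 1–10,000 nM; Ki by LIGAND fitting, triplicate determinations.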

5-hydroxytryptamine receptor 6, sequence (P50406 whole entry): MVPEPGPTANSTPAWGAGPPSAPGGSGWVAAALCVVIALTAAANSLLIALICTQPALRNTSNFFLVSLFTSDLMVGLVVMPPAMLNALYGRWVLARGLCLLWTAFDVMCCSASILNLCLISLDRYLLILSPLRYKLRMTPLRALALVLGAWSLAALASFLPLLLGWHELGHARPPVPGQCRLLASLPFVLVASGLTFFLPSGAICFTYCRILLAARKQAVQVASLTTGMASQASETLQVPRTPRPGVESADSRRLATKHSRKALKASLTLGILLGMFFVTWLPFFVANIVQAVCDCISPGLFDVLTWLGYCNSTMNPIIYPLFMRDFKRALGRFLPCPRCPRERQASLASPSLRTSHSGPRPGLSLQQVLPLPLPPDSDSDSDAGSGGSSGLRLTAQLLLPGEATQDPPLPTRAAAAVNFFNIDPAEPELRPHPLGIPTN

In order of rising Ki:
1. CCN(CC)CCc1cn(S(=O)(=O)c2ccc(N)cc2)c2ccc(OC)cc12  0.6 nM
2. CCN(CC)CCc1cn(S(=O)(=O)c2ccc(N)cc2)c2ccccc12  0.6 nM
3. COc1ccc2c(c1)c(CCN(C)Cc1ccccc1)cn2S(=O)(=O)c1ccc(N)cc1  3 nM
4. CCN(CC)CCc1cn(S(=O)(=O)c2ccccc2)c2ccc(OC)cc12  6.2 nM
5. CNCCc1cn(S(=O)(=O)c2ccccc2)c2ccc(OC)cc12  23 nM
6. CC(=O)Nc1ccc(S(=O)(=O)n2cc(CCN(C)C)c3ccccc32)cc1  27 nM
7. CN(C)CCc1cn(S(=O)(=O)c2ccccc2)c2ccc(O)cc12  28 nM
8. COc1ccc2c(c1)c(CCN(C)C)cn2S(=O)(=O)c1ccc(NC(C)=O)cc1  34 nM
9. COc1ccc2c(c1)c(CCN(C)Cc1ccccc1)cn2S(=O)(=O)c1ccccc1  43 nM
10. CCN(CC)CCc1cn(S(=O)(=O)c2ccc(NC(C)=O)cc2)c2ccccc12  90 nM
11. CCN(CC)CCc1cn(S(=O)(=O)c2ccc(NC(C)=O)cc2)c2ccc(OC)cc12  230 nM

Tested on: not listed separately
Assay: pA2 value was determined
Details: not given

Compound `Cc1cn(S(=O)(=O)c2ccc(N)cc2)c2ccccc12` has a pA2 of 7.

Tested on: HEK293
Assay: Inhibition of 5-HT stimulated cAMP production in HEK-5-HT6 cells
Type: functional, cell-based
Details: Homo sapiens
Summary of the method: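 HEK cells expressing 5-HT6 receptors; the compound was tested alone for agonist-induced cAMP production, and against 5-HT-stimulated cAMP production. IC50 was calculated for inhibition of the 5-HT-stimulated cAMP response.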

In order of rising IC50:
1. Cc1cn(S(=O)(=O)c2ccc(N)cc2)c2ccccc12  320 nM
2. CN(C)Cc1cn(S(=O)(=O)c2ccccc2)c2ccccc12  880 nM
